From ChEMBL document CHEMBL2034825, “Chemical syntheses and in vitro antibacterial activity of two desferrioxamine B-ciprofloxacin conjugates with potential esterase and phosphatase triggered drug release linkers” (2012)
≈ marks a conversion by molar mass, not a printed value.

Tests used:
Pseudomonas aeruginosa [1] = assay: Antibacterial activity against Pseudomonas aeruginosa K799/61 assessed as unclear inhibition zone at 50 uL of 0.2 mM solution of compound dissolved in 1:9 DMSO/MeOH measured after 24 hrs by agar well diffusion method; assay type: functional
Procedure, shortened: (§1)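 Agar well diffusion. 50 µL of a 0.2 mM solution in 1:9 DMSO/MeOH was filled into 9 mm wells in nutrient agar or Mueller Hinton II agar. Plates were incubated 24 h at 37 °C before inhibition zones were read. Zones were scored as partially clear (p, colonies in zone) or unclear (P, many colonies in zone).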

Micrococcus luteus [2] = assay: Antibacterial activity against Micrococcus luteus ATCC 10240 at 50 uL of 0.2 mM solution of compound dissolved in 1:9 DMSO/MeOH measured after 24 hrs by agar well diffusion method; assay type: functional; procedure, shortened: as §1
Escherichia coli [3] = assay: Antibacterial activity against Escherichia coli X580 at 50 uL of 0.2 mM solution of compound dissolved in 1:9 DMSO/MeOH measured after 24 hrs by agar well diffusion method; assay type: functional; procedure, shortened: as §1
Bacillus subtilis [4] = assay: Antibacterial activity against Bacillus subtilis ATCC 6633 at 50 uL of 0.2 mM solution of compound dissolved in 1:9 DMSO/MeOH measured after 24 hrs by agar well diffusion method; assay type: functional; procedure, shortened: as §1
Pseudomonas aeruginosa [5] = assay: Antibacterial activity against wild type Pseudomonas aeruginosa K799 at 50 uL of 0.2 mM solution of compound dissolved in 1:9 DMSO/MeOH measured after 24 hrs by agar well diffusion method; assay type: functional; procedure, shortened: as §1
Escherichia coli [6] = assay: Antibacterial activity against Escherichia coli X580 assessed as partially clear inhibition zone at 50 uL of 0.2 mM solution of compound dissolved in 1:9 DMSO/MeOH measured after 24 hrs by agar well diffusion method; assay type: functional; procedure, shortened: as §1
Staphylococcus aureus [7] = assay: Antibacterial activity against Staphylococcus aureus SG 511 at 50 uL of 0.2 mM solution of compound dissolved in 1:9 DMSO/MeOH measured after 24 hrs by agar well diffusion method; assay type: functional; procedure, shortened: as §1
Pseudomonas aeruginosa [8] = assay: Antibacterial activity against Pseudomonas aeruginosa K799/61 at 50 uL of 0.2 mM solution of compound dissolved in 1:9 DMSO/MeOH measured after 24 hrs by agar well diffusion method; assay type: functional; procedure, shortened: as §1
Pseudomonas aeruginosa [9] = assay: Antibacterial activity against Pseudomonas aeruginosa ATCC 27853 by broth microdilution method; assay type: functional
Procedure, shortened: (§2)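 MIC90 (µM) by broth microdilution in Mueller-Hinton broth No.2 (MHII) following CLSI guidelines. End point read visually. Each compound tested in triplicate.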

Pseudomonas aeruginosa [10] = assay: Antibacterial activity against Pseudomonas aeruginosa K799/61 assessed as partially clear inhibition zone at 50 uL of 0.2 mM solution of compound dissolved in 1:9 DMSO/MeOH measured after 24 hrs by agar well diffusion method; assay type: functional; procedure, shortened: as §1
Acinetobacter baumannii = assay: Antibacterial activity against Acinetobacter baumannii ATCC 17961 by broth microdilution method; assay type: functional; procedure, shortened: as §2
Escherichia coli [11] = assay: Antibacterial activity against Escherichia coli ATCC 25922 by broth microdilution method; assay type: functional; procedure, shortened: as §2
Staphylococcus aureus [12] = assay: Antibacterial activity against Staphylococcus aureus ATCC 29213 by broth microdilution method; assay type: functional; procedure, shortened: as §2
Klebsiella aerogenes = assay: Antibacterial activity against Enterobacter aerogenes ATCC 35029 by broth microdilution method; assay type: functional; procedure, shortened: as §2
Klebsiella pneumoniae = assay: Antibacterial activity against Klebsiella pneumoniae ATCC 700603 by broth microdilution method; assay type: functional; procedure, shortened: as §2
Enterococcus faecium = assay: Antibacterial activity against Enterococcus faecium NCTC 7171 by broth microdilution method; assay type: functional; procedure, shortened: as §2
Pseudomonas aeruginosa [13] = assay: microbe, parasite or virus in culture; conditions: K799/61, 24 h, read-out: DIZ
Micrococcus luteus [14] = assay: Antibacterial activity against Micrococcus luteus ATCC 10240 assessed as unclear inhibition zone at 5 ug/mL after 24 hrs by agar well diffusion method; assay type: functional; conditions: ATCC 10240, 24 h, read-out: DIZ
Procedure, shortened: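 Agar well diffusion with ciprofloxacin dissolved in H2O, tested at 5, 1.66 or […]. Solution was loaded into 9 mm wells in nutrient agar or Mueller Hinton II agar. Inhibition zones were read after 24 h at 37 °C. A zone was scored as P when unclear, with many colonies inside.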

Pseudomonas aeruginosa [15] = assay: microbe, parasite or virus in culture; conditions: K799/61, 24 h, read-out: DIZ; remark: listed apart in the source
Bacillus subtilis [16] = assay: microbe, parasite or virus in culture; conditions: ATCC 6633, 24 h, read-out: DIZ
Pseudomonas aeruginosa [17] = assay: microbe, parasite or virus in culture; conditions: K799, 24 h, read-out: DIZ
Staphylococcus aureus [18] = assay: microbe, parasite or virus in culture; conditions: SG 511, 24 h, read-out: DIZ
Escherichia coli [19] = assay: Antibacterial activity against Escherichia coli X580 at 0.33 ug/mL after 24 hrs by agar well diffusion method; conditions: X580, 24 h, read-out: DIZ

## CC(=O)N(O)CCCCCNC(=O)CCC(=O)N(O)CCCCCNC(=O)CCC(=O)N(O)CCCCCNC(=O)CCC(=O)N1CCN(c2cc3c(cc2F)c(=O)c(C(=O)O)cn3C2CC2)CC1
Pseudomonas aeruginosa [1]
  diameter of the inhibition zone (DIZ): 26 mm
Micrococcus luteus [2]
  diameter of the inhibition zone (DIZ): 0 mm
Escherichia coli [3]
  diameter of the inhibition zone (DIZ): 30 mm
Bacillus subtilis [4]
  diameter of the inhibition zone (DIZ): 21 mm
Pseudomonas aeruginosa [5]
  diameter of the inhibition zone (DIZ): 0 mm
Escherichia coli [6]
  diameter of the inhibition zone (DIZ): 33 mm
Staphylococcus aureus [7]
  diameter of the inhibition zone (DIZ): 18 mm

## CC(=O)N(O)CCCCCNC(=O)CCC(=O)N(O)CCCCCNC(=O)CCC(=O)N(O)CCCCCNC(=O)CCC(=O)Oc1cc(C)cc(C)c1C(C)(C)CC(=O)N1CCN(c2cc3c(cc2F)c(=O)c(C(=O)O)cn3C2CC2)CC1
Micrococcus luteus [2]
  diameter of the inhibition zone (DIZ): 0 mm
Pseudomonas aeruginosa [8]
  diameter of the inhibition zone (DIZ): 27 mm
Escherichia coli [3]
  diameter of the inhibition zone (DIZ): 29 mm
Pseudomonas aeruginosa [9]
  MIC90: 8 µM (≈ 9.43 µg/mL)
Pseudomonas aeruginosa [10]
  diameter of the inhibition zone (DIZ): 37 mm
Acinetobacter baumannii
  MIC90: 8 µM (≈ 9.43 µg/mL)
Escherichia coli [11]
  MIC90: 1 µM (≈ 1.18 µg/mL)
Staphylococcus aureus [12]
  MIC90: 32 µM (≈ 37.7 µg/mL)
Klebsiella aerogenes
  MIC90: 1 µM (≈ 1.18 µg/mL)
Bacillus subtilis [4]
  diameter of the inhibition zone (DIZ): 26 mm
Pseudomonas aeruginosa [5]
  diameter of the inhibition zone (DIZ): 26 mm
Klebsiella pneumoniae
  MIC90: 16 µM (≈ 18.9 µg/mL)
Enterococcus faecium
  MIC90: > 128 µM
Staphylococcus aureus [7]
  diameter of the inhibition zone (DIZ): 16 mm

## CC(=O)N(O)CCCCCNC(=O)CCC(=O)N(O)CCCCCNC(=O)CCC(=O)N(O)CCCCCNC(=O)CCC(=O)Oc1c(C)cc(OP(=O)(O)O)c(C(C)(C)CC(=O)N2CCN(c3cc4c(cc3F)c(=O)c(C(=O)O)cn4C3CC3)CC2)c1C
Micrococcus luteus [2]
  diameter of the inhibition zone (DIZ): 0 mm
Pseudomonas aeruginosa [8]
  diameter of the inhibition zone (DIZ): 0 mm
Escherichia coli [3]
  diameter of the inhibition zone (DIZ): 21 mm
Bacillus subtilis [4]
  diameter of the inhibition zone (DIZ): 0 mm
Pseudomonas aeruginosa [5]
  diameter of the inhibition zone (DIZ): 0 mm
Staphylococcus aureus [7]
  diameter of the inhibition zone (DIZ): 0 mm

## O=C(O)c1cn(C2CC2)c2cc(N3CCNCC3)c(F)cc2c1=O [CIPROFLOXACIN]
Pseudomonas aeruginosa [13]
  zone of inhibition at 1.66 µg/mL: 24 mm
Micrococcus luteus [14]
  zone of inhibition at 5 µg/mL: 12 mm
Pseudomonas aeruginosa [9]
  MIC90: 0.25 µM (≈ 0.0828 µg/mL)
Pseudomonas aeruginosa [15]
  zone of inhibition at 1.66 µg/mL: 32 mm
Bacillus subtilis [16]
  zone of inhibition at 1.66 µg/mL: 28 mm
Acinetobacter baumannii
  MIC90: 0.25 µM (≈ 0.0828 µg/mL)
Escherichia coli [11]
  MIC90: < 0.015 µM
Pseudomonas aeruginosa [17]
  zone of inhibition at 1.66 µg/mL: 21 mm
Klebsiella aerogenes
  MIC90: < 0.015 µM
Staphylococcus aureus [18]
  zone of inhibition at 5 µg/mL: 28 mm
Klebsiella pneumoniae
  MIC90: 0.25 µM (≈ 0.0828 µg/mL)
Enterococcus faecium
  MIC90: 8 µM (≈ 2.65 µg/mL)
Escherichia coli [19]
  zone of inhibition at 0.33 µg/mL: 31 mm
